For experiment [1], the system named is NCI-H1299. Description: Antitumour activity against human H1299 cells xenografted in Balb/c mouse assessed as reduction in Oct4 level at 20 to 80 mg/kg, po administered for 3 weeks by […] based light microscopic analysis. Type of experiment: functional, organism-based. The gist of the method:
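Tumours came from the H1299 oral-dosing xenograft run for 3 weeks. Formalin-fixed, paraffin-embedded 5-µm sections were deparaffinized and rehydrated. Primary antibodies (CDK9, cyclin T1, p-Rb Ser780, RNAPII CTD Ser5, Oct4) used at 1:100 overnight at 4 °C. Biotinylated secondary for 1 h at room temperature, then ABC-peroxidase/DAB, hematoxylin counterstain and light microscopy.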

For experiment [2], the system named is eIF-2-alpha kinase GCN2 (Homo sapiens), Q9P2K8 [E556G]. The experiment is described as follows: Inhibition of recombinant full-length human GCN2 E556G mutant at 1 uM using RSRSRSRSRSRSRSR as substrate measured after 40 mins in presence of [gamma33P]ATP by scintillation counting method relative to control.
Experiment [3] concerns the target Tyrosine-protein kinase HCK (Homo sapiens) (UniProt P08631). The experiment is described as follows: Inhibition of recombinant human HCK (230 to 497 residues) at 1 uM using Cdc2 peptide as substrate measured after 40 mins in presence of [gamma33P]ATP by scintillation counting method relative to control.
Experiment [4] has as its system NCI-H1299. The experiment is described as follows: Induction of apoptosis in human H1299 cells assessed as activation of caspase 3 at 0.25 to 1 uM after 24 hrs by Western blot analysis. Type of experiment: functional, cell-based. The gist of the method: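 A549 or H1299 cells exposed to the indicated concentrations for 24 h. Protein extracts then immunoblotted for apoptosis-pathway proteins (Bcl2, Bim, cleaved caspase 3).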
A general note: A western blot detects proteins with antibodies after separation by electrophoresis.

In experiment [5] the target is Serine/threonine-protein kinase Nek1 (Homo sapiens) (UniProt Q96PY6). The experiment is described as follows: Inhibition of recombinant human NEK1 (1 to 505 residues) at 1 uM using RLGRDKYKTLRQIRQ as substrate measured after 40 mins in presence of [gamma33P]ATP by scintillation counting method relative to control.
Experiment [6] has as its target Serine/threonine-protein kinase ICK (Homo sapiens) (UniProt Q9UPZ9). The experiment is described as follows: Inhibition of recombinant human ICK (1 to 312 residues) at 1 uM using RRRFRPASPLRGPPK as substrate measured after 40 mins in presence of [gamma33P]ATP by scintillation counting method relative to control.
The target in experiment [7] is Tyrosine-protein kinase Fes/Fps (Homo sapiens) (UniProt P07332). Description: Inhibition of recombinant human FES (2 to end residues) at 1 uM using poly(Glu, Tyr) 4:1 as substrate measured after 40 mins in presence of [gamma33P]ATP by scintillation counting method relative to control.
For experiment [8], the species on record is Homo sapiens. The experiment is described as follows: Inhibition of recombinant human PRAK R291E mutant at 1 uM using KKLRRTLSVA as substrate measured after 40 mins in presence of [gamma33P]ATP by scintillation counting method relative to control.
Experiment [9] relates to Mast/stem cell growth factor receptor Kit (Homo sapiens), P10721 [D816V]. Description: Inhibition of recombinant human cKit (544 to end residues) D816V mutant at 1 uM using poly(Glu, Tyr) 4:1 as substrate measured after 40 mins in presence of [gamma33P]ATP by scintillation counting method relative to control. The gist of the method:
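Single-point inhibition at 1 µM was measured in the Eurofins KinaseProfiler panel. Values are the mean of two independent experiments.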

Experiment [10] deals with Insulin receptor (Homo sapiens) (UniProt P06213). Description: Inhibition of recombinant human activated IR (1005 to 1310 residues) at 1 uM using KKKSPGEYVNIEFG as substrate measured after 40 mins in presence of [gamma33P]ATP by scintillation counting method relative to control.
Experiment [11] has as its system U-937. Description: Antiproliferative activity against human U937 cells assessed as inhibition of cell viability after 72 hrs by CCK-8 assay. Type of experiment: functional, cell-based. To be noted: U-937, 72 h. In short, it runs like this: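 Cells kept at 37 °C, 5% CO2 in DMEM or RPMI-1640 with 10% FBS and 1% penicillin/streptomycin, then seeded at 3000 cells/well (adherent) or 10,000 cells/well (suspension). Exposed to a range of concentrations for 72 h. CCK-8 added for 1-4 h before reading A450. […] Three independent experiments.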
(In general: Tetrazolium dyes change colour on reduction, which living cells bring about.)

Experiment [12] has as its target CDK4/Cyclin D3 (Homo sapiens) (UniProt P11802+P30281). The experiment is described as follows: Inhibition of recombinant full-length human CDK4/cyclinD3 at 1 uM using Rb fragment as substrate measured after 40 mins in presence of [gamma33P]ATP by scintillation counting method relative to control. It counts as protein-complex assay. The gist of the method:
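Percent inhibition of kinase activity at a single compound concentration, measured by the outsourced Eurofins KinaseProfiler panel. Values are the mean of two independent experiments.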

The subject of experiment [13] is A549. The experiment is described as follows: Induction of apoptosis in human A549 cells assessed as viable cells at 0.25 uM after 48 hrs by AnnexinV-FITC/PI staining-based flow cytometric analysis (reference value: 88.8%). Type of experiment: functional. To be noted: A549, 48 h, read-out: Activity. A general note: In flow cytometry, cells or beads pass a laser one at a time.

Experiment [14] has as its target Cyclin-dependent kinase 9 (Homo sapiens) (UniProt P50750). Particulars: A549, 0.25 uM.
In experiment [15] the target is Mitogen-activated protein kinase 13 (Homo sapiens) (UniProt O15264). Description: Inhibition of recombinant full-length human SAPK4 at 1 uM using myelin basic protein as substrate measured after 40 mins in presence of [gamma33P]ATP by scintillation counting method relative to control.
For experiment [16], the target named is Tyrosine-protein kinase ITK/TSK (Homo sapiens) (UniProt Q08881). The experiment is described as follows: Inhibition of recombinant human ITK (352 to 617 residues) at 1 uM using myelin basic protein as substrate measured after 40 mins in presence of [gamma33P]ATP by scintillation counting method relative to control.
In experiment [17] the test system is A549. The experiment is described as follows: Downregulation of KLF4 in human A549 cells at 0.25 to 1 uM by Western blot analysis. It counts as functional, cell-based.
The test system of experiment [18] is A549. The experiment is described as follows: Induction of apoptosis in human A549 cells assessed as necrotic cells at 0.25 uM after 48 hrs by AnnexinV-FITC/PI staining-based flow cytometric analysis (reference value: 0.664%). It counts as functional.
In experiment [19] the target is Tyrosine-protein kinase Lck (Homo sapiens) (UniProt P06239). Description: Inhibition of recombinant full-length human LCK at 1 uM using Cdc2 peptide as substrate measured after 40 mins in presence of [gamma33P]ATP by scintillation counting method relative to control.
Experiment [20] addresses Vascular endothelial growth factor receptor 2 (Homo sapiens) (UniProt P35968). The experiment is described as follows: Inhibition of recombinant human KDR (790 to end residues) at 1 uM using MBP as substrate measured after 40 mins in presence of [gamma33P]ATP by scintillation counting method relative to control.
In experiment [21] the test system is NCI-H1299. The experiment is described as follows: Antitumour activity against human H1299 cells xenografted in Balb/c mouse assessed as inhibition of tumour growth at 20 mg/kg, po administered for 21 days by digital caliper method relative to control. Particulars: 504 h, read-out: TGI. Type of experiment: functional. In short, it runs like this:
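Female nude mice, 6-8 weeks old, injected subcutaneously with 1×10^6 H1299 cells (100 µL of a 1×10^7/mL suspension in serum-free medium). At 100-120 mm3, randomized into groups of 5. Dosed orally each day for 21 days with drug dissolved in DMSO, or with vehicle. Caliper measurements and body weight taken every other day. Volume = short²×long×0.5. Growth inhibition based on change in volume relative to vehicle. Tumours weighed at the end.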

Activity calls are given as the source filed them. The calls are words filed in the database; no cut-off is given here.

As a reminder, the inhibition is the change of the read-out against control, counted positive when it falls. In general, IC50 refers to the concentration at which inhibition is half-maximal.

Vascular endothelial growth factor receptor 2 (Homo sapiens), sequence (P35968 whole entry): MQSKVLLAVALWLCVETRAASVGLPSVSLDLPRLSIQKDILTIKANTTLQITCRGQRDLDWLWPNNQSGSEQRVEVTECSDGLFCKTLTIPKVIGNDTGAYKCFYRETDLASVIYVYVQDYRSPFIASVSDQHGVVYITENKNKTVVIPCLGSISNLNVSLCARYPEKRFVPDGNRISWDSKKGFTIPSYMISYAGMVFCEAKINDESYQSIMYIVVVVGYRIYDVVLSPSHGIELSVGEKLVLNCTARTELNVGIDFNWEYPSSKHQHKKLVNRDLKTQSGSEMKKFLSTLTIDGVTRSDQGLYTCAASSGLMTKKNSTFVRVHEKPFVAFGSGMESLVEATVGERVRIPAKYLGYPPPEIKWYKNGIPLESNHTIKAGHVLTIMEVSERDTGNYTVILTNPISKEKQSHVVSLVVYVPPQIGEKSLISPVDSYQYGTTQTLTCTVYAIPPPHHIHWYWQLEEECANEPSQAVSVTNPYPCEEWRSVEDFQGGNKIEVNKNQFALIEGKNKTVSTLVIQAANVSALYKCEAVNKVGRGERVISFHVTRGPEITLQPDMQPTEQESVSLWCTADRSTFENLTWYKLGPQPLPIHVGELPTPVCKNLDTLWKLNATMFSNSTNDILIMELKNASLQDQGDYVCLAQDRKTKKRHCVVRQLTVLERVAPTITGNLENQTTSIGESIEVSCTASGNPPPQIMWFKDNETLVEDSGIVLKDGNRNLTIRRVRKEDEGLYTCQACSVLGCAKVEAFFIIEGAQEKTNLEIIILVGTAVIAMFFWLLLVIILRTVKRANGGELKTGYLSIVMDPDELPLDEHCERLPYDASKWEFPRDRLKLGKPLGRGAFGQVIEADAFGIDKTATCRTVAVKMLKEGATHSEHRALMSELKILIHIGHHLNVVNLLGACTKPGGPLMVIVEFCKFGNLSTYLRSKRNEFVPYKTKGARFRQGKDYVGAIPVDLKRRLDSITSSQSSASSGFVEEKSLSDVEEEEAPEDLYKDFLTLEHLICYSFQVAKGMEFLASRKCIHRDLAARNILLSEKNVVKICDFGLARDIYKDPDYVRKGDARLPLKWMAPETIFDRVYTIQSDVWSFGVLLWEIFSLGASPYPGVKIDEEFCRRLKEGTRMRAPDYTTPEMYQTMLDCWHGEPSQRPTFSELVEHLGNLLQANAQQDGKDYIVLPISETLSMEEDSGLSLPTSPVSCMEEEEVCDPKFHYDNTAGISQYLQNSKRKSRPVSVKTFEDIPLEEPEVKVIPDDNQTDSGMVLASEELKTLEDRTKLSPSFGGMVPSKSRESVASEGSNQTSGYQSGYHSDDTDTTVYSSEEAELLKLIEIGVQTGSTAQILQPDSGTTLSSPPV
Serine/threonine-protein kinase Nek1 (Homo sapiens), sequence (Q96PY6 whole entry, the tested form may be a part): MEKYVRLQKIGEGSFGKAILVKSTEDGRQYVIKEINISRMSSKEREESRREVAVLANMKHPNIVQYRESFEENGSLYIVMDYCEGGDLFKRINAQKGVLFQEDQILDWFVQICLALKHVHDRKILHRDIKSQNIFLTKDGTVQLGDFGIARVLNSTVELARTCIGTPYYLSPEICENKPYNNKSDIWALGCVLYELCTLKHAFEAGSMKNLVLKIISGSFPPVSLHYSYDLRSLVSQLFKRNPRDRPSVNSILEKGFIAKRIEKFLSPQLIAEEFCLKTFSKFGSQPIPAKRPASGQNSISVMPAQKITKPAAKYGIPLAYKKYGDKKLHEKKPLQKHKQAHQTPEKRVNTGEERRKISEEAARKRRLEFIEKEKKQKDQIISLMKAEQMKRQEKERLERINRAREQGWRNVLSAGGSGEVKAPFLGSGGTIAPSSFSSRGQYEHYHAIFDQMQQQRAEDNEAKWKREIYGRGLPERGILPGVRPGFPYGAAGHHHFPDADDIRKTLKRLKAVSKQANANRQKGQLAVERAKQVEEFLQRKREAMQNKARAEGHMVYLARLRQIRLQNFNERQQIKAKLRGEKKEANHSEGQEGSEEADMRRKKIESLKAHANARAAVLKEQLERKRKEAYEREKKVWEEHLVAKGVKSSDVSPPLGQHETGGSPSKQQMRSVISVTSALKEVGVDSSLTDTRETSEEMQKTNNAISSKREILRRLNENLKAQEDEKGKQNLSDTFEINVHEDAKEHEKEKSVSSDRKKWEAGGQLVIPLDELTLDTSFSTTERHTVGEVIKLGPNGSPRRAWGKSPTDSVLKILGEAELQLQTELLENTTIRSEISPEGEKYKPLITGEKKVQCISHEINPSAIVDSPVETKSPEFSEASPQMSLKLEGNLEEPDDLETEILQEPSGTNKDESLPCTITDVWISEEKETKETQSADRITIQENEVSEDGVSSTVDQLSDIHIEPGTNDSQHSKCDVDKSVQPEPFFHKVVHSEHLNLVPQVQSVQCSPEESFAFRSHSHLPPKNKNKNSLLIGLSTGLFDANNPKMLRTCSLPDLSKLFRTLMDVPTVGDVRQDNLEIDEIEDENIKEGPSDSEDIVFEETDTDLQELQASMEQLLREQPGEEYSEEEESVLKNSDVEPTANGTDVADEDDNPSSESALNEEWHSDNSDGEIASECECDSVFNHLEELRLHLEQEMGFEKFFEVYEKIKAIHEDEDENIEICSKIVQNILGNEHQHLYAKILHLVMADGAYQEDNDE
Tyrosine-protein kinase ITK/TSK (Homo sapiens), sequence (Q08881 whole entry, the tested form may be a part): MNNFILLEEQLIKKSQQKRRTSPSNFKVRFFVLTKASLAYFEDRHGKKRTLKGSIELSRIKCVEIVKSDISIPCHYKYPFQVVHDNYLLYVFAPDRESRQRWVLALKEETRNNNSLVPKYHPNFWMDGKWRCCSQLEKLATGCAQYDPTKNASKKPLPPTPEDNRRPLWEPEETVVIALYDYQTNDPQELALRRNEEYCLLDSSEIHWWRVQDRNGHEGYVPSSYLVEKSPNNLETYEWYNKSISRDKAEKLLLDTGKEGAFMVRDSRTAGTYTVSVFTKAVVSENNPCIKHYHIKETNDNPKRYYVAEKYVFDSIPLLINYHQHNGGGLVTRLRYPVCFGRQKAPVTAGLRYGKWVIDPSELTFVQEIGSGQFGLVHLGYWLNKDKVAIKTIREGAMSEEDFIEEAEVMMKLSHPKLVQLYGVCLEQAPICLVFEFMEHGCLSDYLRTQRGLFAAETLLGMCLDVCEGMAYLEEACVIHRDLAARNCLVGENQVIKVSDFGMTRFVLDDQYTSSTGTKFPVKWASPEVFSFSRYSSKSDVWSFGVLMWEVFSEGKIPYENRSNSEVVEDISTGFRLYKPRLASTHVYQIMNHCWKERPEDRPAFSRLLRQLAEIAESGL
Insulin receptor (Homo sapiens), sequence (P06213 28-758 limits assumed): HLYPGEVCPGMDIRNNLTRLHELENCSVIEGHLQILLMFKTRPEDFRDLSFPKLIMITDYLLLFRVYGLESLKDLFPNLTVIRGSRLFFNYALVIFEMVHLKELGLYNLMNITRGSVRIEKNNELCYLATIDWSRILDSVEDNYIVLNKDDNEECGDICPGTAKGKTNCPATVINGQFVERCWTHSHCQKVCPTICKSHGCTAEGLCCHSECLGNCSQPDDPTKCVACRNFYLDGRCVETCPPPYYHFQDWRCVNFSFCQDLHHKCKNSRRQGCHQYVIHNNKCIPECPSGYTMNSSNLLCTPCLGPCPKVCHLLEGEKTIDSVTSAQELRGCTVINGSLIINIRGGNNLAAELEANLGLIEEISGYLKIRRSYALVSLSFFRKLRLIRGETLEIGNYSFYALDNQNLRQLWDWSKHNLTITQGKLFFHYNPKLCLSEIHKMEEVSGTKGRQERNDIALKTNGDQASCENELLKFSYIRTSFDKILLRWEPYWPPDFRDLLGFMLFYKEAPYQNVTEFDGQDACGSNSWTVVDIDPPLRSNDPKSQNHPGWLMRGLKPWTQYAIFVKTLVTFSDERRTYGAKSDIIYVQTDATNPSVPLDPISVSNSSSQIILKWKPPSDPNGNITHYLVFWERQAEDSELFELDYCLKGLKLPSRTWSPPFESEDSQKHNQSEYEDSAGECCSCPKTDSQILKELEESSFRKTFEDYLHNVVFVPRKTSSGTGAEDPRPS
Insulin receptor (Homo sapiens), sequence (P06213 763-1382 limits assumed): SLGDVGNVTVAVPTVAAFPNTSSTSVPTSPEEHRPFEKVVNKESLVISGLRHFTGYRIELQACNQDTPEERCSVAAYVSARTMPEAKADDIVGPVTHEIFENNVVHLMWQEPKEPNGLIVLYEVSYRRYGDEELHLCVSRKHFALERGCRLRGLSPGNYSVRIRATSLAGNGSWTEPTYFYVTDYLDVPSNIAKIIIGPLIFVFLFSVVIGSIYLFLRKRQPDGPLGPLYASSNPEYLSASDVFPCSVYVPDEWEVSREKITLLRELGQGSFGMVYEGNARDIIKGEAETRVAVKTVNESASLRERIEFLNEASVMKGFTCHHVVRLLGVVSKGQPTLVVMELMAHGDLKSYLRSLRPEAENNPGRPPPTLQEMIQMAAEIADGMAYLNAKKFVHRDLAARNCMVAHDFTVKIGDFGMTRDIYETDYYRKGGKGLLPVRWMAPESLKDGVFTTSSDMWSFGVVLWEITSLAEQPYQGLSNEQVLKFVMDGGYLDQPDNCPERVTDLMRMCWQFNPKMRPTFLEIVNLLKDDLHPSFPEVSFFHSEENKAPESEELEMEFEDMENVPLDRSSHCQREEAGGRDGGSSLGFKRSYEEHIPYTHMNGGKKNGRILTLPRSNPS
Cyclin-dependent kinase 9 (Homo sapiens), sequence (P50750 whole entry): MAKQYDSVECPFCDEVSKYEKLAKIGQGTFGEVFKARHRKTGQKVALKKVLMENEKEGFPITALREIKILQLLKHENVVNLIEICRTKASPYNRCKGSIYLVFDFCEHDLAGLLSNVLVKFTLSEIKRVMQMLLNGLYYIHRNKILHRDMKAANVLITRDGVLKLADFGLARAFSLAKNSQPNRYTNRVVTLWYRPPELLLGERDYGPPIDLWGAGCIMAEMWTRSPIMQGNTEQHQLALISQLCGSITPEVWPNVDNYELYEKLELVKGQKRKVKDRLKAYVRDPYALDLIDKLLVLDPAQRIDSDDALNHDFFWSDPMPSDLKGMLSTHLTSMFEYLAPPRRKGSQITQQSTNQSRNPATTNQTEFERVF

With `CN(C)C(=O)c1cc2cnc(Nc3ccc(NC(=O)CCCCCCCN=C=S)cc3)nc2n1C1CCCC1`, the result in [1], in [4] and in experiment [17] was Active. Also, the inhibition in experiment [2] stood at 0%; in experiment [3], 9%; in experiment [5] it was 69%; in experiment [6], 38%; in experiment [7], 7%; in [8], 3%. Also, the inhibition in [9] is 11%; in experiment [10], -7%; in experiment [12] it was 87%; in experiment [15] it was 10%; in experiment [16], 91%; in experiment [19] it was 33%. Also, in experiment [20], the inhibition is 56%. Further, the 50% inhibitory concentration (IC50) in experiment [11] turned out to be 1990 nM. In addition, the viability at 0.25 µM in experiment [13] stood at 77.9%. In addition, the inhibition entry in experiment [14] is “Active”. Further, the Activity in experiment [18] came to 5.83%. The inhibition in vivo at 20 mg/kg in [21] worked out at 62%.

Values taken from ChEMBL document CHEMBL4376814, “Novel cyclin-dependent kinase 9 (CDK9) inhibitor with suppression of cancer stemness activity against non-small-cell lung cancer” (Eur J Med Chem, 2019).
